Data as given in ChEMBL document CHEMBL1828597, “Tyrosyl-tRNA synthetase inhibitors as antibacterial agents: synthesis, molecular docking and structure-activity relationship analysis of 3-aryl-4-arylaminofuran-2(5H)-ones” (Eur J Med Chem, 2011).
Values after ≈ are worked out from the molar mass of the structure shown.

Legend:
[1] = test system: Escherichia coli; assay: Antibacterial activity against Escherichia coli ATCC 35218 after 24 hrs by MTT assay; assay type: functional; conditions: ATCC 35218, 24 h
Outline: (§1)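 LB medium, inocula of about 10⁵ cfu/mL in 96-well plates against serially diluted compounds (DMSO stock diluted in 50% v/v DMSO/PBS), 37 °C for 24 h. Read-out: PBS containing 2 mg/mL MTT added for 4–5 h at room temperature, wells emptied, solubilizer added for 12 h at room temperature, then OD at 550 nm. MIC₅₀ from this colorimetric read.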

[2] = test system: Staphylococcus aureus; assay: Antibacterial activity against Staphylococcus aureus ATCC 25923 after 24 hrs by MTT assay; assay type: functional; conditions: ATCC 25923, 24 h; outline: as §1
[3] = test system: Bacillus subtilis; assay: Antibacterial activity against Bacillus subtilis ATCC 6633 after 24 hrs by MTT assay; assay type: functional; conditions: ATCC 6633, 24 h; outline: as §1
[4] = Inhibition of Staphylococcus aureus TyrRS assessed as inhibition of [3H]tyrosine incorporation after 10 mins by liquid scintillation counting
[5] = test system: Candida albicans; assay: Antifungal activity against Candida albicans ATCC 10231 after 48 hrs by MTT assay; conditions: ATCC 10231, 48 h

Compound | MIC50 [1] [µg/mL] | MIC50 [2] [µg/mL] | MIC50 [3] [µg/mL] | IC50 [4] [µM] | MIC50 [5] [µg/mL]
O=C1OCC(Nc2ccccc2Cl)=C1c1ccccc1 | > 50 | > 50 | > 50 | 89.9 | > 50
O=C1OCC(Nc2cccc(Cl)c2)=C1c1ccccc1 | > 50 | 32.1 (≈ 112 µM) | > 50 | 20.8 | 41.8 (≈ 146 µM)
O=C1OCC(Nc2ccccc2[N+](=O)[O-])=C1c1ccccc1 | > 50 | > 50 | > 50 | > 100 | > 50
O=C1OCC(Nc2cccc([N+](=O)[O-])c2)=C1c1ccccc1 | > 50 | > 50 | > 50 | 44.6 | > 50
O=C1OCC(Nc2cc(Br)cc(Br)c2)=C1c1ccc(F)cc1 | > 50 | 10.2 (≈ 23.9 µM) | 38.6 (≈ 90.4 µM) | 9.2 | 28.6 (≈ 67 µM)
O=C1OCC(Nc2cccc(Cl)c2)=C1c1ccc(Cl)cc1 | > 50 | 3.3 (≈ 10.3 µM) | 10.9 (≈ 34 µM) | 2.4 | 9.7 (≈ 30.3 µM)
O=C1OCC(Nc2ccccc2)=C1c1ccc(Br)cc1 | > 50 | 27.8 (≈ 84.2 µM) | 41.7 (≈ 126 µM) | 16.6 | 37.5 (≈ 114 µM)
O=C1OCC(Nc2ccccn2)=C1c1ccc(Br)cc1 | > 50 | 39 (≈ 118 µM) | > 50 | 25.6 | > 50
CN(C1=C(c2ccc(Br)cc2)C(=O)OC1)c1ccccc1 | > 50 | 45.8 (≈ 133 µM) | > 50 | 29.4 | > 50
O=C1OCC(Nc2ccccc2Cl)=C1c1ccc(Br)cc1 | > 50 | 34.6 (≈ 94.9 µM) | > 50 | 21 | 49.3 (≈ 135 µM)
O=C1OCC(Nc2cccc(Cl)c2)=C1c1ccc(Br)cc1 | > 50 | 2.5 (≈ 6.86 µM) | 11.3 (≈ 31 µM) | 1.7 | 9 (≈ 24.7 µM)
O=C1OCC(Nc2ccc(Cl)cc2)=C1c1ccc(Br)cc1 | > 50 | 12.6 (≈ 34.6 µM) | > 50 | 15.2 | 25.7 (≈ 70.5 µM)
O=C1OCC(Nc2ccc(Br)cc2)=C1c1ccc(Br)cc1 | > 50 | 23.1 (≈ 56.5 µM) | > 50 | 11.4 | 41.8 (≈ 102 µM)
O=C1OCC(Nc2ccccc2[N+](=O)[O-])=C1c1ccc(Br)cc1 | > 50 | > 50 | > 50 | 67.3 | > 50
O=C1OCC(Nc2cccc([N+](=O)[O-])c2)=C1c1ccc(Br)cc1 | > 50 | 10.8 (≈ 28.8 µM) | 28.6 (≈ 76.2 µM) | 10.3 | 26.3 (≈ 70.1 µM)
O=C1OCC(Nc2ccc([N+](=O)[O-])cc2)=C1c1ccc(Br)cc1 | > 50 | > 50 | > 50 | 63.3 | > 50
O=C1OCC(Nc2cccc(O)c2)=C1c1ccc(Br)cc1 | > 50 | 25.2 (≈ 72.8 µM) | > 50 | 15.4 | > 50
O=C1OCC(Nc2ccc(O)cc2)=C1c1ccc(Br)cc1 | > 50 | > 50 | > 50 | 85.2 | > 50
COc1ccccc1NC1=C(c2ccc(Br)cc2)C(=O)OC1 | > 50 | > 50 | > 50 | 36.8 | > 50

Compound | MIC50 [1] [µg/mL] | MIC50 [2] [µg/mL] | MIC50 [3] [µg/mL] | IC50 [4] [µM] | MIC50 [5] [µg/mL]
COc1ccc(NC2=C(c3ccc(Br)cc3)C(=O)OC2)cc1 | > 50 | > 50 | > 50 | 97.6 | > 50
Cc1ccc(NC2=C(c3ccc(Br)cc3)C(=O)OC2)cc1 | > 50 | > 50 | > 50 | > 100 | > 50
O=C1OCC(Nc2cc(F)cc(F)c2)=C1c1ccc(Br)cc1 | > 50 | 7.1 (≈ 19.4 µM) | 19.4 (≈ 53 µM) | 6.3 | 21.7 (≈ 59.3 µM)
O=C1OCC(Nc2cc(Cl)cc(Cl)c2)=C1c1ccc(Br)cc1 | > 50 | 0.42 (≈ 1.05 µM) | 2.2 (≈ 5.51 µM) | 0.39 | 5.8 (≈ 14.5 µM)
O=C1OCC(Nc2cc(Br)cc(Br)c2)=C1c1ccc(Br)cc1 | > 50 | 23.5 (≈ 48.2 µM) | > 50 | 13.6 | 49.2 (≈ 101 µM)
COc1cc(NC2=C(c3ccc(Br)cc3)C(=O)OC2)cc(OC)c1 | > 50 | > 50 | > 50 | 17.5 | > 50
O=C1OCC(Nc2ccccc2Cl)=C1c1cccc(Cl)c1 | > 50 | 21.5 (≈ 67.2 µM) | 47.5 (≈ 148 µM) | 15.7 | 46.8 (≈ 146 µM)
O=C1OCC(Nc2cccc(Cl)c2)=C1c1cccc(Cl)c1 | > 50 | 4.6 (≈ 14.4 µM) | 11.7 (≈ 36.5 µM) | 4.3 | 12.2 (≈ 38.1 µM)
O=C1OCC(Nc2ccccc2[N+](=O)[O-])=C1c1cccc(Cl)c1 | > 50 | > 50 | > 50 | 49.7 | > 50
COc1ccccc1NC1=C(c2cccc(Cl)c2)C(=O)OC1 | > 50 | 49.4 (≈ 156 µM) | > 50 | 32.5 | > 50
O=C1OCC(Nc2cc(Cl)cc(Cl)c2)=C1c1cccc(Cl)c1 | > 50 | 2.9 (≈ 8.18 µM) | 13.4 (≈ 37.8 µM) | 2.9 | 10.1 (≈ 28.5 µM)
O=C1OCC(Nc2ccc(Br)cc2)=C1c1cccc(Br)c1 | > 50 | 6.5 (≈ 15.9 µM) | 31.6 (≈ 77.2 µM) | 5.4 | 18.7 (≈ 45.7 µM)
O=C1OCC(Nc2cc(Cl)cc(Cl)c2)=C1c1cccc(Br)c1 | > 50 | 0.06 (≈ 0.15 µM) | 1.2 (≈ 3.01 µM) | 0.09 | 5.4 (≈ 13.5 µM)
O=C1OCC(Nc2cc(Br)cc(Br)c2)=C1c1cccc(Br)c1 | > 50 | 2.3 (≈ 4.71 µM) | 8.8 (≈ 18 µM) | 1.9 | 8.5 (≈ 17.4 µM)
COc1ccc(C2=C(Nc3cc(Cl)cc(Cl)c3)COC2=O)cc1 | > 50 | 1.8 (≈ 5.14 µM) | 9.6 (≈ 27.4 µM) | 1.6 | 7.2 (≈ 20.6 µM)
O=C1OCC(Nc2cc(Cl)cc(Cl)c2)=C1c1ccc(O)cc1 | > 50 | 2.9 (≈ 8.63 µM) | 9.8 (≈ 29.2 µM) | 3.5 | 10.2 (≈ 30.3 µM)
NC[C@H]1O[C@H](O[C@H]2[C@H](O)[C@@H](O[C@H]3O[C@H](CO)[C@@H](O)[C@H](N)[C@H]3O)[C@H](N)C[C@@H]2N)[C@H](O)[C@@H](O)[C@@H]1O [KANAMYCIN] | – | 1.1 (≈ 2.27 µM) | 0.42 (≈ 0.867 µM) | – | –
CC(=O)N1CCN(c2ccc(OCC3COC(Cn4ccnc4)(c4ccc(Cl)cc4Cl)O3)cc2)CC1 (centres undefined) [KETOCONAZOLE] | – | – | – | – | 4.1 (≈ 7.71 µM)
CC1(C)S[C@@H]2[C@H](NC(=O)Cc3ccccc3)C(=O)N2[C@H]1C(=O)O [PENICILLIN G] | 2 (≈ 5.98 µM) | – | – | – | –
